Measured values reported in ChEMBL document CHEMBL1949609, “Synthesis and biological evaluation of novel sinomenine derivatives as anti-inflammatory agents” (Eur J Med Chem, 2012).

What was measured:
RAW264.7 [1] = assay: Cytotoxicity against mouse RAW264.7 cells after 24 hrs by MTT assay; type: cell-based; conditions: RAW264.7, 24 h
How it was run: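 Growth of non-LPS RAW264.7 cells was measured by MTT after 24 h with compound: MTT for 4 h, formazan dissolved in DMSO, OD570. Untreated cells were set as 100% viability. IC50 is the concentration giving 50% growth inhibition.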

RAW264.7 [2] = assay: Antiinflammatory activity in mouse RAW264.7 cells assessed as inhibition of LPS-induced nitric oxide production after 24 hrs by Griess method; type: functional, cell-based; conditions: RAW264.7, 24 h
How it was run: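 Cells were treated with compound (0.5–100 µM; 0.1% DMSO final) and LPS 500 ng/mL together for 24 h. Nitrite in the medium was read with Griess reagent (10 min, room temperature, dark) at OD540. IC50 comes from three separate experiments, each in triplicate.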

RAW264.7 [3] = assay: Antiinflammatory activity in mouse RAW264.7 cells assessed as inhibition of LPS-induced TNFalpha production at 10 uM after 24 hrs by ELISA (reference value: 10124 +/- 1137.2 pg/ml); type: functional
How it was run: (§1)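 RAW264.7 cells (DMEM, 5% FBS, 37 °C, 5% CO2) were exposed to compound at 10 µM plus LPS 500 ng/mL at the same time, with 0.1% DMSO final. Supernatant TNF-α and IL-6 were measured by ELISA at 6, 12 and 24 h.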

RAW264.7 [4] = assay: Antiinflammatory activity in mouse RAW264.7 cells assessed as inhibition of LPS-induced IL-6 production at 10 uM after 12 hrs by ELISA (reference value: 2145.1 +/- 368.7 pg/ml); type: functional; how it was run: as §1
RAW264.7 [5] = assay: Antiinflammatory activity in mouse RAW264.7 cells assessed as inhibition of LPS-induced TNFalpha production at 10 uM after 6 hrs by ELISA (reference value: 2646.1 +/- 499.8 pg/ml); type: functional; how it was run: as §1
RAW264.7 [6] = assay: Antiinflammatory activity in mouse RAW264.7 cells assessed as inhibition of LPS-induced IL-6 production at 10 uM after 6 hrs by ELISA (reference value: 1046.1 +/- 111.2 pg/ml); type: functional; how it was run: as §1
RAW264.7 [7] = assay: Antiinflammatory activity in mouse RAW264.7 cells assessed as inhibition of LPS-induced IL-6 production at 10 uM after 24 hrs by ELISA (reference value: 13412 +/- 1167.6 pg/ml); type: functional; how it was run: as §1
RAW264.7 [8] = assay: Antiinflammatory activity in mouse RAW264.7 cells assessed as inhibition of LPS-induced TNFalpha production at 10 uM after 12 hrs by ELISA (reference value: 4126.8 +/- 282 pg/ml); type: functional; how it was run: as §1

| Structure (SMILES) | IC50 (RAW264.7 [1]) [µM] | IC50 (RAW264.7 [2]) [µM] | further results |
| --- | --- | --- | --- |
| CCCCCCCCCOc1c(OC)ccc2c1[C@@]13CCN(C)[C@@H](C2)[C@H]1C=C(OC)C(=O)C3 | 14.5 | – | – |
| CCCCC(=O)Oc1c(OC)ccc2c1[C@@]13CCN(C)[C@@H](C2)[C@H]1C=C(OC)C(=O)C3 | > 100 | > 100 | – |
| COC1=C[C@@H]2[C@@H]3Cc4ccc(OC)c(OCCCCOc5c(OC)ccc6c5[C@@]57CCN(C)[C@@H](C6)[C@H]5C=C(OC)C(=O)C7)c4[C@]2(CCN3C)CC1=O | 36.7 | 24.6 | Activity (RAW264.7 [3]): 8744.4 pg/mL; Activity (RAW264.7 [4]): 1321.9 pg/mL; Activity (RAW264.7 [5]): 2018 pg/mL; Activity (RAW264.7 [6]): 853.3 pg/mL; Activity (RAW264.7 [7]): 10038.7 pg/mL; Activity (RAW264.7 [8]): 3732.8 pg/mL |
| CCCCCCCCOc1c(OC)ccc2c1[C@@]13CCN(C)[C@@H](C2)[C@H]1C=C(OC)C(=O)C3 | 17.6 | 14.2 | – |
| CCOc1c(OC)ccc2c1[C@@]13CCN(C)[C@@H](C2)[C@H]1C=C(OC)C(=O)C3 | > 100 | > 100 | – |
| COC1=C[C@@H]2[C@@H]3Cc4ccc(OC)c(OCCCCCCCCCOc5c(OC)ccc6c5[C@@]57CCN(C)[C@@H](C6)[C@H]5C=C(OC)C(=O)C7)c4[C@]2(CCN3C)CC1=O | 3.7 | 2.9 | – |
| CCCCCCCOc1c(OC)ccc2c1[C@@]13CCN(C)[C@@H](C2)[C@H]1C=C(OC)C(=O)C3 | 33.8 | 21.3 | Activity (RAW264.7 [3]): 9134.7 pg/mL; Activity (RAW264.7 [4]): 513.9 pg/mL; Activity (RAW264.7 [5]): 2248.7 pg/mL; Activity (RAW264.7 [6]): 207.5 pg/mL; Activity (RAW264.7 [7]): 4370.2 pg/mL; Activity (RAW264.7 [8]): 4127.2 pg/mL |
| COC1=C[C@@H]2[C@@H]3Cc4ccc(OC)c(OCCOCCOCCOc5c(OC)ccc6c5[C@@]57CCN(C)[C@@H](C6)[C@H]5C=C(OC)C(=O)C7)c4[C@]2(CCN3C)CC1=O | > 100 | > 100 | – |
| COC1=C[C@@H]2[C@@H]3Cc4ccc(OC)c(OCc5cccc(COc6c(OC)ccc7c6[C@@]68CCN(C)[C@@H](C7)[C@H]6C=C(OC)C(=O)C8)c5)c4[C@]2(CCN3C)CC1=O | 14.2 | – | – |
| COC1=C[C@@H]2[C@@H]3Cc4ccc(OC)c(OC(=O)CCCCC(=O)Oc5c(OC)ccc6c5[C@@]57CCN(C)[C@@H](C6)[C@H]5C=C(OC)C(=O)C7)c4[C@]2(CCN3C)CC1=O | > 100 | > 100 | – |
| COC1=C[C@@H]2[C@@H]3Cc4ccc(OC)c(OCCCCCCOc5c(OC)ccc6c5[C@@]57CCN(C)[C@@H](C6)[C@H]5C=C(OC)C(=O)C7)c4[C@]2(CCN3C)CC1=O | 9.5 | – | – |
| CCCC(=O)Oc1c(OC)ccc2c1[C@@]13CCN(C)[C@@H](C2)[C@H]1C=C(OC)C(=O)C3 | > 100 | > 100 | – |
| N=C(N)NN [PIMAGEDINE] | – | 22.6 | – |
| COC1=C[C@@H]2[C@@H]3Cc4ccc(OC)c(OCc5ccc(COc6c(OC)ccc7c6[C@@]68CCN(C)[C@@H](C7)[C@H]6C=C(OC)C(=O)C8)cc5)c4[C@]2(CCN3C)CC1=O | 12.5 | – | – |
| COC1=C[C@@H]2[C@@H]3Cc4ccc(OC)c(OC(=O)CCC(=O)Oc5c(OC)ccc6c5[C@@]57CCN(C)[C@@H](C6)[C@H]5C=C(OC)C(=O)C7)c4[C@]2(CCN3C)CC1=O | > 100 | > 100 | – |
| COC1=C[C@@H]2[C@@H]3Cc4ccc(OC)c(OC(=O)CCCC(=O)Oc5c(OC)ccc6c5[C@@]57CCN(C)[C@@H](C6)[C@H]5C=C(OC)C(=O)C7)c4[C@]2(CCN3C)CC1=O | > 100 | > 100 | – |
| COC1=C[C@@H]2[C@@H]3Cc4ccc(OC)c(OCCCCCOc5c(OC)ccc6c5[C@@]57CCN(C)[C@@H](C6)[C@H]5C=C(OC)C(=O)C7)c4[C@]2(CCN3C)CC1=O | 4.2 | 3.6 | – |

| Structure (SMILES) | IC50 (RAW264.7 [1]) [µM] | IC50 (RAW264.7 [2]) [µM] | further results |
| --- | --- | --- | --- |
| COC1=C[C@@H]2[C@@H]3Cc4ccc(OC)c(OCCOc5c(OC)ccc6c5[C@@]57CCN(C)[C@@H](C6)[C@H]5C=C(OC)C(=O)C7)c4[C@]2(CCN3C)CC1=O | > 100 | > 100 | – |
| CCCCCCCC(=O)Oc1c(OC)ccc2c1[C@@]13CCN(C)[C@@H](C2)[C@H]1C=C(OC)C(=O)C3 | 49.5 | 32.6 | Activity (RAW264.7 [3]): 7676.3 pg/mL; Activity (RAW264.7 [4]): 733.3 pg/mL; Activity (RAW264.7 [5]): 2298.9 pg/mL; Activity (RAW264.7 [6]): 229.9 pg/mL; Activity (RAW264.7 [7]): 7143.8 pg/mL; Activity (RAW264.7 [8]): 3357.8 pg/mL |
| CCCCCCCCCCOc1c(OC)ccc2c1[C@@]13CCN(C)[C@@H](C2)[C@H]1C=C(OC)C(=O)C3 | 1.9 | – | – |
| CCCOc1c(OC)ccc2c1[C@@]13CCN(C)[C@@H](C2)[C@H]1C=C(OC)C(=O)C3 | > 100 | > 100 | – |
| CCCCCOc1c(OC)ccc2c1[C@@]13CCN(C)[C@@H](C2)[C@H]1C=C(OC)C(=O)C3 | 53.4 | 38.8 | – |
| COC1=C[C@@H]2[C@@H]3Cc4ccc(OC)c(OC(=O)CCCCCCCC(=O)Oc5c(OC)ccc6c5[C@@]57CCN(C)[C@@H](C6)[C@H]5C=C(OC)C(=O)C7)c4[C@]2(CCN3C)CC1=O | 50.8 | 29.5 | Activity (RAW264.7 [3]): 9003.6 pg/mL; Activity (RAW264.7 [4]): 1577.1 pg/mL; Activity (RAW264.7 [5]): 2107.1 pg/mL; Activity (RAW264.7 [6]): 825.5 pg/mL; Activity (RAW264.7 [7]): 12863.3 pg/mL; Activity (RAW264.7 [8]): 3614.3 pg/mL |
| CCCCCC(=O)Oc1c(OC)ccc2c1[C@@]13CCN(C)[C@@H](C2)[C@H]1C=C(OC)C(=O)C3 | 78.1 | – | – |
| COC1=C[C@@H]2[C@@H]3Cc4ccc(OC)c(OC(=O)CCCCCCC(=O)Oc5c(OC)ccc6c5[C@@]57CCN(C)[C@@H](C6)[C@H]5C=C(OC)C(=O)C7)c4[C@]2(CCN3C)CC1=O | 17.3 | – | – |
| COC1=C[C@@H]2[C@@H]3Cc4ccc(OC)c(OCCCCCCCCCCOc5c(OC)ccc6c5[C@@]57CCN(C)[C@@H](C6)[C@H]5C=C(OC)C(=O)C7)c4[C@]2(CCN3C)CC1=O | 2.8 | – | – |
| COC1=C[C@@H]2[C@@H]3Cc4ccc(OC)c(OCCCCCCCOc5c(OC)ccc6c5[C@@]57CCN(C)[C@@H](C6)[C@H]5C=C(OC)C(=O)C7)c4[C@]2(CCN3C)CC1=O | 2.6 | – | – |
| COC1=C[C@@H]2[C@@H]3Cc4ccc(OC)c(OCCOCCOCCOCCOc5c(OC)ccc6c5[C@@]57CCN(C)[C@@H](C6)[C@H]5C=C(OC)C(=O)C7)c4[C@]2(CCN3C)CC1=O | > 100 | > 100 | – |
| COC1=C[C@@H]2[C@@H]3Cc4ccc(OC)c(OCCCCCCCCOc5c(OC)ccc6c5[C@@]57CCN(C)[C@@H](C6)[C@H]5C=C(OC)C(=O)C7)c4[C@]2(CCN3C)CC1=O | 5.4 | 3.8 | – |
| COC1=C[C@@H]2[C@@H]3Cc4ccc(OC)c(OC(=O)CCCCCC(=O)Oc5c(OC)ccc6c5[C@@]57CCN(C)[C@@H](C6)[C@H]5C=C(OC)C(=O)C7)c4[C@]2(CCN3C)CC1=O | 52.7 | – | – |
| COC1=C[C@@H]2[C@@H]3Cc4ccc(OC)c(OCCOCCOc5c(OC)ccc6c5[C@@]57CCN(C)[C@@H](C6)[C@H]5C=C(OC)C(=O)C7)c4[C@]2(CCN3C)CC1=O | 59.7 | – | – |
| CCCCCCC(=O)Oc1c(OC)ccc2c1[C@@]13CCN(C)[C@@H](C2)[C@H]1C=C(OC)C(=O)C3 | 38.6 | – | – |
| CCCCOc1c(OC)ccc2c1[C@@]13CCN(C)[C@@H](C2)[C@H]1C=C(OC)C(=O)C3 | 68.1 | 59.6 | – |
| CCCCCCOc1c(OC)ccc2c1[C@@]13CCN(C)[C@@H](C2)[C@H]1C=C(OC)C(=O)C3 | 29.1 | – | – |
